Laboratory results published in ChEMBL document CHEMBL4689842, “EUbOPEN Chemogenomics Library wave 1” (2021).

Tested on: U2OS
Assay: Multiplex assay against U2OS
Assay type: toxicity, cell-based
Details: human
Procedure, shortened: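 Tubulin, mitochondrial-mass and membrane-permeability phenotypes are per cents of healthy-nucleus cells. Cells were gated by CellPathfinder machine learning into Hoechst high-intensity objects or normal cells, normal cells into healthy, pyknosed or fragmented nuclei, and pyknosed cells into mitotic or apoptotic. Before that, live cells stained at seeding with Hoechst33342, BioTracker Green Microtubule Cytoskeleton Dye, MitoTracker Red and Annexin V Alexa Fluor 680 were imaged on a CQ1 microscope at 37°C and 5% CO2 after compound addition.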

[1] = 12 h, 1 µM, compound concentration 1 uM, replicate 1
[2] = 12 h, 1 µM, compound concentration 1 uM, replicate 2
[3] = 12 h, 10 µM, compound concentration 10 uM, replicate 1
[4] = 12 h, 10 µM, compound concentration 10 uM, replicate 2
[5] = 24 h, 1 µM, compound concentration 1 uM, replicate 1
[6] = 24 h, 1 µM, compound concentration 1 uM, replicate 2
[7] = 24 h, 10 µM, compound concentration 10 uM, replicate 1
[8] = 24 h, 10 µM, compound concentration 10 uM, replicate 2
[9] = 48 h, 1 µM, compound concentration 1 uM, replicate 1
[10] = 48 h, 1 µM, compound concentration 1 uM, replicate 2
[11] = 48 h, 10 µM, compound concentration 10 uM, replicate 1
[12] = 48 h, 10 µM, compound concentration 10 uM, replicate 2

Cc1ccc(C(=O)Nc2cccc(C(F)(F)F)c2)cc1Nc1nc(-c2cccnc2)nc2c1cnn2C
Population Apoptotic (%) [1]: 41% | Population Fragmented Nuclei (%) [1]: 18% | Population Healthy Nuclei (%) [1]: 63% | Population Hoechst High Intensity Objects (%) [1]: 10% | Population Membrane Permeable-Phenotype (%) [1]: 8% | Population Mitochondria Different-Phenotype (%) [1]: 12% | Population Mitotic Cells (%) [1]: 58% | Population Normal (%) [1]: 89% | Population Pyknosed Nuclei (%) [1]: 18% | Population Tubulin-Different-Phenotype (%) [1]: 13% | Total Cell Count [1]: 151 | Population Apoptotic (%) [2]: 50% | Population Fragmented Nuclei (%) [2]: 14% | Population Healthy Nuclei (%) [2]: 73% | Population Hoechst High Intensity Objects (%) [2]: 3% | Population Membrane Permeable-Phenotype (%) [2]: 6% | Population Mitochondria Different-Phenotype (%) [2]: 25% | Population Mitotic Cells (%) [2]: 50% | Population Normal (%) [2]: 96% | Population Pyknosed Nuclei (%) [2]: 12% | Population Tubulin-Different-Phenotype (%) [2]: 14% | Total Cell Count [2]: 101 | Population Apoptotic (%) [3]: 69% | Population Fragmented Nuclei (%) [3]: 13% | Population Healthy Nuclei (%) [3]: 48% | Population Hoechst High Intensity Objects (%) [3]: 6% | Population Membrane Permeable-Phenotype (%) [3]: 53% | Population Mitochondria Different-Phenotype (%) [3]: 87% | Population Mitotic Cells (%) [3]: 30% | Population Normal (%) [3]: 93% | Population Pyknosed Nuclei (%) [3]: 38% | Population Tubulin-Different-Phenotype (%) [3]: 98% | Total Cell Count [3]: 147 | Population Apoptotic (%) [4]: 61% | Population Fragmented Nuclei (%) [4]: 18% | Population Healthy Nuclei (%) [4]: 42% | Population Hoechst High Intensity Objects (%) [4]: 8% | Population Membrane Permeable-Phenotype (%) [4]: 78% | Population Mitochondria Different-Phenotype (%) [4]: 92% | Population Mitotic Cells (%) [4]: 38% | Population Normal (%) [4]: 91% | Population Pyknosed Nuclei (%) [4]: 39% | Population Tubulin-Different-Phenotype (%) [4]: 100% | Total Cell Count [4]: 66 | Population Apoptotic (%) [5]: 42% | Population Fragmented Nuclei (%) [5]: 10% | Population Healthy Nuclei (%) [5]: 75% | Population Hoechst High Intensity Objects (%) [5]: 9% | Population Membrane Permeable-Phenotype (%) [5]: 2% | Population Mitochondria Different-Phenotype (%) [5]: 14% | Population Mitotic Cells (%) [5]: 57% | Population Normal (%) [5]: 90% | Population Pyknosed Nuclei (%) [5]: 13% | Population Tubulin-Different-Phenotype (%) [5]: 8% | Total Cell Count [5]: 153 | Population Apoptotic (%) [6]: 27% | Population Fragmented Nuclei (%) [6]: 12% | Population Healthy Nuclei (%) [6]: 72% | Population Hoechst High Intensity Objects (%) [6]: 3% | Population Membrane Permeable-Phenotype (%) [6]: 7% | Population Mitochondria Different-Phenotype (%) [6]: 29% | Population Mitotic Cells (%) [6]: 72% | Population Normal (%) [6]: 96% | Population Pyknosed Nuclei (%) [6]: 14% | Population Tubulin-Different-Phenotype (%) [6]: 16% | Total Cell Count [6]: 101 | Population Healthy Nuclei (%) [7]: 16% | Population Hoechst High Intensity Objects (%) [7]: 4% | Population Membrane Permeable-Phenotype (%) [7]: 80% | Population Mitochondria Different-Phenotype (%) [7]: 100% | Population Mitotic Cells (%) [7]: 10% | Population Normal (%) [7]: 95% | Population Pyknosed Nuclei (%) [7]: 57% | Total Cell Count [7]: 166 | Population Apoptotic (%) [8]: 90% | Population Fragmented Nuclei (%) [8]: 26% | Population Healthy Nuclei (%) [8]: 11% | Population Hoechst High Intensity Objects (%) [8]: 20% | Population Membrane Permeable-Phenotype (%) [8]: 100% | Population Mitochondria Different-Phenotype (%) [8]: 75% | Population Mitotic Cells (%) [8]: 9% | Population Normal (%) [8]: 79% | Population Pyknosed Nuclei (%) [8]: 61% | Population Tubulin-Different-Phenotype (%) [8]: 100% | Total Cell Count [8]: 77 | Population Apoptotic (%) [9]: 58% | Population Fragmented Nuclei (%) [9]: 11% | Population Healthy Nuclei (%) [9]: 80% | Population Hoechst High Intensity Objects (%) [9]: 4% | Population Membrane Permeable-Phenotype (%) [9]: 6% | Population Mitochondria Different-Phenotype (%) [9]: 22% | Population Mitotic Cells (%) [9]: 41% | Population Normal (%) [9]: 95% | Population Pyknosed Nuclei (%) [9]: 8% | Population Tubulin-Different-Phenotype (%) [9]: 10% | Total Cell Count [9]: 140 | Population Apoptotic (%) [10]: 70% | Population Fragmented Nuclei (%) [10]: 7% | Population Healthy Nuclei (%) [10]: 78% | Population Hoechst High Intensity Objects (%) [10]: 10% | Population Membrane Permeable-Phenotype (%) [10]: 11% | Population Mitochondria Different-Phenotype (%) [10]: 29% | Population Mitotic Cells (%) [10]: 30% | Population Normal (%) [10]: 89% | Population Pyknosed Nuclei (%) [10]: 14% | Population Tubulin-Different-Phenotype (%) [10]: 22% | Total Cell Count [10]: 93 | Population Apoptotic (%) [11]: 96% | Population Fragmented Nuclei (%) [11]: 35% | Population Healthy Nuclei (%) [11]: 10% | Population Hoechst High Intensity Objects (%) [11]: 10% | Population Membrane Permeable-Phenotype (%) [11]: 100% | Population Mitochondria Different-Phenotype (%) [11]: 100% | Population Mitotic Cells (%) [11]: 3% | Population Normal (%) [11]: 90% | Population Pyknosed Nuclei (%) [11]: 54% | Population Tubulin-Different-Phenotype (%) [11]: 100% | Total Cell Count [11]: 219 | Population Apoptotic (%) [12]: 100% | Population Fragmented Nuclei (%) [12]: 25% | Population Healthy Nuclei (%) [12]: 21% | Population Hoechst High Intensity Objects (%) [12]: 28% | Population Mitotic Cells (%) [12]: 0% | Population Normal (%) [12]: 71% | Population Pyknosed Nuclei (%) [12]: 53% | Total Cell Count [12]: 77
